The results in this text go back to ChEMBL document CHEMBL1128699, “Inhibition of the EGF-stimulated cellular proliferation of ER 22 cells by hydroxybiphenyl derivatives” (J Med Chem, 1995).

In assay [1] the target is T1, Epidermal growth factor receptor (Homo sapiens, UniProt P00533). Kind of assay: In vitro inhibition of intrinsic tyrosine protein kinase activity of the Epidermal growth factor receptor using […]. The method in brief:
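Enzyme source was ER 22 membranes purified on 32% sucrose. Reaction buffer: 20 mM Hepes pH 7.4, 1 mM MnCl2, 0.1 mg/mL BSA, 100 ng/mL EGF. Receptor was preincubated with EGF for 10 min at room temperature, then inhibitor was added. It was stopped with TCA; supernatant was spotted on phosphocellulose paper, washed in phosphoric acid and counted by scintillation.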

For assay [2], the target named is T1, Epidermal growth factor receptor. To be noted: 5 uM.
Assay [3] shares this target. To be noted: 10 uM.
Assay [4] has the same target. To be noted: 10 uM. This is another data set of the same source.
The target is the same in assay [5]. Kind of assay: Inhibition of Epidermal growth factor receptor activity against […] at 10 uM.
Assay [6] has the same target. To be noted: 1.25 uM.
For assay [7] the target is unchanged. To be noted: 5 uM. This is another data set of the same source.
The target is the same in assay [8]. The conditions noted are these: 10 uM. This is another data set of the same source.
The target is the same in assay [9]. To be noted: 10 uM. This is another data set of the same source.

T1 sequence (P00533 whole entry): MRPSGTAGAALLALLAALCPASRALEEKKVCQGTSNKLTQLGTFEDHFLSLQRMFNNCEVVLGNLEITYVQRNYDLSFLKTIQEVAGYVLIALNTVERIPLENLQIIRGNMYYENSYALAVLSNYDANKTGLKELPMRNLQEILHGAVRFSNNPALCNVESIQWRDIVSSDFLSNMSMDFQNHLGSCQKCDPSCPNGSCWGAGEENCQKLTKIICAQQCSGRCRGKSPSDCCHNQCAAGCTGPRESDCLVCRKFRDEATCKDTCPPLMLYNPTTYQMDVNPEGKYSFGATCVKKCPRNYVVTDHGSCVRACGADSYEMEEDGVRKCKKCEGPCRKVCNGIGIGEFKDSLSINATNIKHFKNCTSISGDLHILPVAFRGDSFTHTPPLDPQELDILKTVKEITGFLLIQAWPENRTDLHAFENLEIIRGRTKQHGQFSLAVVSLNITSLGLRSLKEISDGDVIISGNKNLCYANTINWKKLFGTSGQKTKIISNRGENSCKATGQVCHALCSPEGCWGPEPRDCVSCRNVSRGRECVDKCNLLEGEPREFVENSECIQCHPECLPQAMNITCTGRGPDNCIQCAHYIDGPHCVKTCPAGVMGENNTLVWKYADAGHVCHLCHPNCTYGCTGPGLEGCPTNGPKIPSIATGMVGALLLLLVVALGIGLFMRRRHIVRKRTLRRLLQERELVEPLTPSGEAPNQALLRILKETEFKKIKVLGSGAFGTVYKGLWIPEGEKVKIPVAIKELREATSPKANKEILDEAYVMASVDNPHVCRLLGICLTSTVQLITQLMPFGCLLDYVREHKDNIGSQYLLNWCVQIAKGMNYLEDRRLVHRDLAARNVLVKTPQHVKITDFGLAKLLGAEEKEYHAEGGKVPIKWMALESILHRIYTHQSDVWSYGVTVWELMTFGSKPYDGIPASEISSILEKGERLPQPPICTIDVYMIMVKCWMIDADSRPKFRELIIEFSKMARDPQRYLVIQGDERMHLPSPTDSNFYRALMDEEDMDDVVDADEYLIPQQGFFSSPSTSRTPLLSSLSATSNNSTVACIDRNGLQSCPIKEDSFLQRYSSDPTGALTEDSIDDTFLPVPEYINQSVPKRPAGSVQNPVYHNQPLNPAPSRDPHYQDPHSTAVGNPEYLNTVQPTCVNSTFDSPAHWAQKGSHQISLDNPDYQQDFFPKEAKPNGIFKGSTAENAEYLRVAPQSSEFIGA

The term IC50 denotes the concentration that gives 50% inhibition. The term inhibition denotes the share of the control response that was lost under treatment. A low value points to a response near the control. In turn, `COCOc1cc(-c2ccccc2)ccc1-c1ccc(C(=O)OCC(C)CC(C)(C)C)cc1` (stereo not drawn) had an IC50 in assay [1] above 20 µM. In addition, in assay [2], the inhibition amounted to 10%.
Molecule `COCOc1cc(-c2ccccc2)ccc1-c1ccc(C(=O)NCc2ccccc2)cc1` yielded an IC50 in assay [1] above 1 µM.
Same read-out and setting: to `CC(C)(C)c1cc(O)cc(-c2ccc(C(=O)O)cc2)c1` belongs above 50 µM.
Consider `CC(COC(=O)c1ccc(-c2ccc(C(C)(C)C)cc2O)cc1)CC(C)(C)C` (stereo not drawn), for which the inhibition in assay [2] was 25%; in assay [3], 3%.
Turning to `O=C(NCc1ccccc1)c1ccc(-c2cccc(-c3ccccc3)c2O)cc1`, the IC50 in [1] was above 5 µM.
With `CC(COC(=O)c1ccc(-c2cc(O)cc(C(C)(C)C)c2)cc1)CC(C)(C)C` (stereo not drawn), in assay [3], the inhibition turned out to be 10%.
In turn, `O=C(O)c1ccc(-c2cc(O)cc(-c3ccccc3)c2)cc1` yielded an inhibition in [3] of 9%.
`COCOc1cc(-c2ccccc2)ccc1-c1ccc(C(=O)O)cc1` showed an inhibition in assay [4] of 8%.
For `COCOc1cc(C(C)(C)C)ccc1-c1ccc(C(=O)OCC(C)CC(C)(C)C)cc1` (stereo not drawn), the IC50 in assay [1] was above 50 µM.
In [5], `COCOc1cc(C(C)(C)C)ccc1-c1ccc(C(=O)OC)cc1` had an IC50 above 10 µM.
Regarding `CC(COC(=O)c1ccc(-c2ccc(-c3ccccc3)cc2O)cc1)CC(C)(C)C` (stereo not drawn), the inhibition in assay [2] came out at 27%; in [4], 3%.
With `COC(=O)c1ccc(-c2ccc(-c3ccccc3)cc2O)cc1`, in assay [1], the IC50 is 14 µM. Moreover, in assay [6], the inhibition was determined as 41%.
`O=C(NCc1ccccc1)c1ccc(-c2cc(O)cc(-c3ccccc3)c2)cc1`: the inhibition in assay [3] amounted to 5%.
Still for that read-out and setting: to `COC(=O)c1ccc(-c2ccc(C(C)(C)C)cc2O)cc1` belongs 6%.
In [3], `CC(COC(=O)c1ccc(-c2cc(O)cc(-c3ccccc3)c2)cc1)CC(C)(C)C` (stereo not drawn) registered an inhibition of 15%.
For the molecule `CC(C)(C)c1ccc(-c2ccc(C(=O)O)cc2)c(O)c1`, the IC50 in assay [1] is above 10 µM.
In assay [1], `CC(C)(C)c1cc(O)cc(-c2ccc(C(=O)NCc3ccccc3)cc2)c1` registered an IC50 above 5 µM.
For `COCOc1cc(C(C)(C)C)ccc1-c1ccc(C(=O)NCc2ccccc2)cc1`, the IC50 in [1] was above 5 µM. Further, the inhibition in assay [7] was determined as 47%.
In the case of `CC(C)(C)c1ccc(-c2ccc(C(=O)NCc3ccccc3)cc2)c(O)c1`, the IC50 in [1] is above 5 µM. In assay [8], this molecule yielded an inhibition of 57%.
For `COC(=O)c1ccc(-c2cc(O)cc(C(C)(C)C)c2)cc1`, the IC50 in assay [1] is above 10 µM.
The same measure, in the same setting: with `COC(=O)c1ccc(-c2cccc(-c3ccccc3)c2O)cc1` the figure was above 20 µM.
In the case of `COCOc1c(-c2ccccc2)cccc1-c1ccc(C(=O)OCC(C)CC(C)(C)C)cc1` (stereo not drawn), the inhibition in assay [4] was 16%.
In turn, `O=C(NCc1ccccc1)c1ccc(-c2ccc(-c3ccccc3)cc2O)cc1` had an IC50 in [1] above 1 µM.
In the case of `COCOc1cc(-c2ccccc2)ccc1-c1ccc(C(=O)OC)cc1`, the inhibition in assay [4] came to 2%.
`CC(C)(C)c1cc(O)cc(-c2ccc(CO)cc2)c1` returned an IC50 in assay [1] above 10 µM. Besides, the inhibition in assay [9] was determined as 21%.
As to `CC(COC(=O)c1ccc(-c2cccc(-c3ccccc3)c2O)cc1)CC(C)(C)C` (stereo not drawn), the inhibition in [4] worked out at 11%.
